Our source for the fold change (FC) and inhibition values is ChEMBL document CHEMBL5653631, “A Potent and Selective ULK1 Inhibitor Suppresses Autophagy and Sensitizes Cancer Cells to Nutrient Stress” (iScience, 2018).

Assay [1] deals with Serine/threonine-protein kinase PLK3 (Homo sapiens) (UniProt Q9H4B4). Briefly: Inhibition of human recombinant PLK3 at 40 nM related to control ULK1.
Assay [2] deals with 5'-AMP-activated protein kinase catalytic subunit alpha-2 (Homo sapiens) (UniProt P54646). Briefly: Inhibition of human recombinant AMPKa2 at 40 nM in presence of ATP by radiometric assay relative to control. In a few lines: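 Panel of 327 recombinant human kinases, each assayed in vitro by radiometric activity assay in duplicate at a single inhibitor concentration per compound, chosen with reference to its ULK1 inhibition. Activity remaining was expressed as percent of vehicle control, and percent inhibition was calculated as 100 minus percent activity remaining.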

Assay [3] concerns the target Mast/stem cell growth factor receptor Kit (Homo sapiens) (UniProt P10721). Briefly: Inhibition of human recombinant KIT at 500 nM related to control ULK1.
The target of assay [4] is T1, Serine/threonine-protein kinase ULK3 (Homo sapiens) (UniProt Q6PHR2).
T1 sequence (whole entry): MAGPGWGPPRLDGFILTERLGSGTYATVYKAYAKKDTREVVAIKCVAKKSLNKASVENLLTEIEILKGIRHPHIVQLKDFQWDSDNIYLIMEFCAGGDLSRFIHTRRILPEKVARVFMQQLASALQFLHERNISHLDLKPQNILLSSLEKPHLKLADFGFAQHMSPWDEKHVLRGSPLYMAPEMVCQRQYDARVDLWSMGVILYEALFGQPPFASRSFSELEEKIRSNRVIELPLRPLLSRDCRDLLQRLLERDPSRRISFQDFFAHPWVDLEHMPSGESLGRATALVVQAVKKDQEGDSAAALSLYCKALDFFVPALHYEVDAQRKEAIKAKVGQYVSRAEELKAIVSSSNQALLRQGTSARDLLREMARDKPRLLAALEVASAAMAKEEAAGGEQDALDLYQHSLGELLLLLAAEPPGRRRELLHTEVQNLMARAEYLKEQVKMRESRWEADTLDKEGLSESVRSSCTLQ
In words: Inhibition of human recombinant ULK3 at 500 nM related to control ULK1.

In assay [5] the target is T2, cGMP-dependent protein kinase 1 (Homo sapiens) (UniProt Q13976).
T2 sequence (whole entry): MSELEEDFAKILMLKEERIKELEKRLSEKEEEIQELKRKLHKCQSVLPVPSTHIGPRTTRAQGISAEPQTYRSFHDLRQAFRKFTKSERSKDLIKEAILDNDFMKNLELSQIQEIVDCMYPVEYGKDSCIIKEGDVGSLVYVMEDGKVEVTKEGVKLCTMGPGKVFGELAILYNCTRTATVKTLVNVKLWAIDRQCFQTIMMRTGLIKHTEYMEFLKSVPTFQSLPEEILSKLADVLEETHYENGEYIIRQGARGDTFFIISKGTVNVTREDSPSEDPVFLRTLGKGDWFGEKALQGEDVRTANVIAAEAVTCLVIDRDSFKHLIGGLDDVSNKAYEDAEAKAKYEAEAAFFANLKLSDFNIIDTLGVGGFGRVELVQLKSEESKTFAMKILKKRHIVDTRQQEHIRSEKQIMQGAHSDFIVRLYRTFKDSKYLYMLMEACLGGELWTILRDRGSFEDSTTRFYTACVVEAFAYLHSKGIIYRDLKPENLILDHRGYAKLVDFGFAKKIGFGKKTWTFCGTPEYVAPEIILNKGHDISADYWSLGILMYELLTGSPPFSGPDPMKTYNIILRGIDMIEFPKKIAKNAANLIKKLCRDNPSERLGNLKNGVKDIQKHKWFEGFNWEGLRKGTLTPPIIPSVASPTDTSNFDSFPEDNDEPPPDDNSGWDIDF
Briefly: Inhibition of human recombinant PKG1 at 500 nM in presence of ATP by radiometric assay relative to control.

For assay [6], the target named is Protein kinase C theta type (Homo sapiens) (UniProt Q04759). Briefly: Inhibition of human recombinant PKCt at 500 nM related to control ULK1.
Assay [7] addresses T3, Serine/threonine-protein kinase tousled-like 1 (Homo sapiens) (UniProt Q9UKI8).
T3 sequence (whole entry): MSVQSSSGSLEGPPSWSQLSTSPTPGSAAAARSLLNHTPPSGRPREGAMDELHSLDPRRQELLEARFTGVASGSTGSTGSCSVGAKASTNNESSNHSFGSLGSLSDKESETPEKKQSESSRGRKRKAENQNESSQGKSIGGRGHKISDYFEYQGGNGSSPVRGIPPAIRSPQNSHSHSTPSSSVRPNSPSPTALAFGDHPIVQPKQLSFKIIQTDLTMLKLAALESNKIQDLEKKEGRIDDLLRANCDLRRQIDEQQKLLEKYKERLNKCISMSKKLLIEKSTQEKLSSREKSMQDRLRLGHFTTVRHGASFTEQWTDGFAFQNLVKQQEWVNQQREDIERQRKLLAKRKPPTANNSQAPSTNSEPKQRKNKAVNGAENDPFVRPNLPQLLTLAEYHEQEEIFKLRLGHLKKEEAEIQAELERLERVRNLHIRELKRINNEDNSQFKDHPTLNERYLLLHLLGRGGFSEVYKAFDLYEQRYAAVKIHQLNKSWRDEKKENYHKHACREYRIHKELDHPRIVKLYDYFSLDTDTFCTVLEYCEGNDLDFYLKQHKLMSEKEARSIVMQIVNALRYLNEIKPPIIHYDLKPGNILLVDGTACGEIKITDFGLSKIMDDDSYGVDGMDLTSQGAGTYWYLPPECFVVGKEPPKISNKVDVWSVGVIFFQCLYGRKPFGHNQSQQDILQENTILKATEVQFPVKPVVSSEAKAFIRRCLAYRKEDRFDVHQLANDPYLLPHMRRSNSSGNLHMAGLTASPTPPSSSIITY
In words: Inhibition of human recombinant TLK1 at 15 nM related to control ULK1.

For assay [8], the target named is Misshapen-like kinase 1 (Homo sapiens) (UniProt Q8N4C8). Briefly: Inhibition of human recombinant MINK at 15 nM in presence of ATP by radiometric assay relative to control.
Assay [9] addresses Tyrosine-protein kinase ABL2 (Homo sapiens) (UniProt P42684). Briefly: Inhibition of human recombinant ABL2 at 15 nM related to control ULK1.
The target in assay [10] is Calcium/calmodulin-dependent protein kinase type II subunit alpha (Homo sapiens) (UniProt Q9UQM7). In words: Inhibition of human recombinant CaMK2a at 15 nM related to control ULK1.
Calcium/calmodulin-dependent protein kinase type II subunit alpha (Homo sapiens), sequence (Q9UQM7 whole entry): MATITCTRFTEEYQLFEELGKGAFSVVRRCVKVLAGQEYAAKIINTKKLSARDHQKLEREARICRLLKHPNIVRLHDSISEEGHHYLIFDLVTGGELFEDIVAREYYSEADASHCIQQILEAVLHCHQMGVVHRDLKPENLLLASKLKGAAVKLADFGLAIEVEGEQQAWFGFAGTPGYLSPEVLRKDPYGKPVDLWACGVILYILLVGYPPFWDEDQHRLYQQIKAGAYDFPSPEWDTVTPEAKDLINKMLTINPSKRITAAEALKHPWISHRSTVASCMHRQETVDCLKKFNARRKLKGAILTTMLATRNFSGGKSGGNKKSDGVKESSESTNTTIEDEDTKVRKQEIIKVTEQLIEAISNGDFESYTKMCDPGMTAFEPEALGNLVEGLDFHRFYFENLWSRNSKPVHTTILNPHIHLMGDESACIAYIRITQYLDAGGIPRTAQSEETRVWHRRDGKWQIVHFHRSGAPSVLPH

Mast/stem cell growth factor receptor Kit (Homo sapiens), sequence (P10721 whole entry): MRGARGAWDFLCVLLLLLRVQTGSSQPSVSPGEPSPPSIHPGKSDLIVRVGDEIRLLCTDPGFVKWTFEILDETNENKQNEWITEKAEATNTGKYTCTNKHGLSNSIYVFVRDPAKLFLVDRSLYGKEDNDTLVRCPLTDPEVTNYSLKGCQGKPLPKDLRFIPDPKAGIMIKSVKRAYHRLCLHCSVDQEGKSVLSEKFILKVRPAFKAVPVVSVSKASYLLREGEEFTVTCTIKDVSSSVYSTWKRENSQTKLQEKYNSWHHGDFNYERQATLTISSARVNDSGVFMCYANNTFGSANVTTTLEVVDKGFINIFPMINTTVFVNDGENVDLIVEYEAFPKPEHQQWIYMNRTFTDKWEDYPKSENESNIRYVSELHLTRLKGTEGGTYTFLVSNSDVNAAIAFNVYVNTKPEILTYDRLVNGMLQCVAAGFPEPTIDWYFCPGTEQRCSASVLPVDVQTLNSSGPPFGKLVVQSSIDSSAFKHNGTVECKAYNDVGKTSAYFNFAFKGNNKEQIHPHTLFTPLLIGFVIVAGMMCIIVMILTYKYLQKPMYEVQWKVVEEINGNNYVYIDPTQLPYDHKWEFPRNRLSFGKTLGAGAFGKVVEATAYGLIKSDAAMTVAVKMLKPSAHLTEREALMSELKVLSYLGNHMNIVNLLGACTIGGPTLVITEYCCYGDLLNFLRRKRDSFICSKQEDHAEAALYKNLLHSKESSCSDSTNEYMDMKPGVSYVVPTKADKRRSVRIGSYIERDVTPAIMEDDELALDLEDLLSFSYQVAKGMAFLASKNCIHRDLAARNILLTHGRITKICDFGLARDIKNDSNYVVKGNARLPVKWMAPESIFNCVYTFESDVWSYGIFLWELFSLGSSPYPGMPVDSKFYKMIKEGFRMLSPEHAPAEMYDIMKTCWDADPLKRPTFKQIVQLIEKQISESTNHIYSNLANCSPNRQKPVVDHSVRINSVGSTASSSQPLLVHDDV
Serine/threonine-protein kinase PLK3 (Homo sapiens), sequence (Q9H4B4 whole entry, looked up): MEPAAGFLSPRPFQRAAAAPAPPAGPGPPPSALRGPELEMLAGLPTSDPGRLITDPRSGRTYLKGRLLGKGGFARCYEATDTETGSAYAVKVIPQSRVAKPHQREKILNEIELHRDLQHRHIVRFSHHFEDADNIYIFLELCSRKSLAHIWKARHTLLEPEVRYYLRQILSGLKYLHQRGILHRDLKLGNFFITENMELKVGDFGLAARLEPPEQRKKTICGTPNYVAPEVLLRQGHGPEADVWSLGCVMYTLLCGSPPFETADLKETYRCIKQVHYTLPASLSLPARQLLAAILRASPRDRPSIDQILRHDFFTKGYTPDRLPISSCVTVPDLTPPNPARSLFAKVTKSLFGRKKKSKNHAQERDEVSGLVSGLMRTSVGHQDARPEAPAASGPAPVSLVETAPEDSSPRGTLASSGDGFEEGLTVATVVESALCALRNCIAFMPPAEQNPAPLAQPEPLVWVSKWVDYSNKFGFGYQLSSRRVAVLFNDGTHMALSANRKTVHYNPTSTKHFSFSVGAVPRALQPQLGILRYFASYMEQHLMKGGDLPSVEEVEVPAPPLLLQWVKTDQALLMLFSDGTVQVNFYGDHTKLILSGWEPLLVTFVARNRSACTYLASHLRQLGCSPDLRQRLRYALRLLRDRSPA
5'-AMP-activated protein kinase catalytic subunit alpha-2 (Homo sapiens), sequence (P54646 whole entry, looked up): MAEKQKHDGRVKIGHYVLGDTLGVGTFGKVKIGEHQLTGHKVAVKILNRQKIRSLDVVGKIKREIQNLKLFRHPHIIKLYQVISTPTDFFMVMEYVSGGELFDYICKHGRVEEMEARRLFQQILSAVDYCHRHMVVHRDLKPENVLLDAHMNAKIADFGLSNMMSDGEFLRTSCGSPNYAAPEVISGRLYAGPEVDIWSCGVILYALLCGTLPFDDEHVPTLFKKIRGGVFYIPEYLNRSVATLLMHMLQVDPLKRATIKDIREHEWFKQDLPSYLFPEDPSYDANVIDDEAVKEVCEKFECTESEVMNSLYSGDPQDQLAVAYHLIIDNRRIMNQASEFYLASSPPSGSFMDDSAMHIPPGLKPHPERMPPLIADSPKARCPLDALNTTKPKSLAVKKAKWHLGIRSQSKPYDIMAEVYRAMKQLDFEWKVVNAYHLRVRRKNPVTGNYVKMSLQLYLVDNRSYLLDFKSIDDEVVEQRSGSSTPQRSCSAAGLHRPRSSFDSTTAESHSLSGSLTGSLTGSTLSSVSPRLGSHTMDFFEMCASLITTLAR
Protein kinase C theta type (Homo sapiens), sequence (Q04759 whole entry, looked up): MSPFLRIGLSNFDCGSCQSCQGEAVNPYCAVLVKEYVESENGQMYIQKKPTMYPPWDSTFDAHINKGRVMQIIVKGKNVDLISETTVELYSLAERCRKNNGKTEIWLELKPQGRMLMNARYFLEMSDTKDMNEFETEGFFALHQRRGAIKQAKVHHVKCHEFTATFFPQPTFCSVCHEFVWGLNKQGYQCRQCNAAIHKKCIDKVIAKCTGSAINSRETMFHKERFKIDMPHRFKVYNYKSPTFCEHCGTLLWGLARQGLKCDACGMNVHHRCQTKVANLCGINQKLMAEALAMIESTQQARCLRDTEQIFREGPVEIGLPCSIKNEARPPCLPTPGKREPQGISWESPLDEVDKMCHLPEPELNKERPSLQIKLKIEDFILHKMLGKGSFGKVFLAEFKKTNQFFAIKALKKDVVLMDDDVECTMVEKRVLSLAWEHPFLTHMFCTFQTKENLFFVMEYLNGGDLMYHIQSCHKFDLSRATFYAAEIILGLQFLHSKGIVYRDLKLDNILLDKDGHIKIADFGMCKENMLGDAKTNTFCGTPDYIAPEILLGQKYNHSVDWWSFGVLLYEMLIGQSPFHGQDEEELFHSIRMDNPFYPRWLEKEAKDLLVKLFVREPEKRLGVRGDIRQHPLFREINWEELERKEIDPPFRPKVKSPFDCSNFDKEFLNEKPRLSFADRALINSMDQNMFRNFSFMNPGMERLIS
Misshapen-like kinase 1 (Homo sapiens), sequence (Q8N4C8 whole entry, looked up): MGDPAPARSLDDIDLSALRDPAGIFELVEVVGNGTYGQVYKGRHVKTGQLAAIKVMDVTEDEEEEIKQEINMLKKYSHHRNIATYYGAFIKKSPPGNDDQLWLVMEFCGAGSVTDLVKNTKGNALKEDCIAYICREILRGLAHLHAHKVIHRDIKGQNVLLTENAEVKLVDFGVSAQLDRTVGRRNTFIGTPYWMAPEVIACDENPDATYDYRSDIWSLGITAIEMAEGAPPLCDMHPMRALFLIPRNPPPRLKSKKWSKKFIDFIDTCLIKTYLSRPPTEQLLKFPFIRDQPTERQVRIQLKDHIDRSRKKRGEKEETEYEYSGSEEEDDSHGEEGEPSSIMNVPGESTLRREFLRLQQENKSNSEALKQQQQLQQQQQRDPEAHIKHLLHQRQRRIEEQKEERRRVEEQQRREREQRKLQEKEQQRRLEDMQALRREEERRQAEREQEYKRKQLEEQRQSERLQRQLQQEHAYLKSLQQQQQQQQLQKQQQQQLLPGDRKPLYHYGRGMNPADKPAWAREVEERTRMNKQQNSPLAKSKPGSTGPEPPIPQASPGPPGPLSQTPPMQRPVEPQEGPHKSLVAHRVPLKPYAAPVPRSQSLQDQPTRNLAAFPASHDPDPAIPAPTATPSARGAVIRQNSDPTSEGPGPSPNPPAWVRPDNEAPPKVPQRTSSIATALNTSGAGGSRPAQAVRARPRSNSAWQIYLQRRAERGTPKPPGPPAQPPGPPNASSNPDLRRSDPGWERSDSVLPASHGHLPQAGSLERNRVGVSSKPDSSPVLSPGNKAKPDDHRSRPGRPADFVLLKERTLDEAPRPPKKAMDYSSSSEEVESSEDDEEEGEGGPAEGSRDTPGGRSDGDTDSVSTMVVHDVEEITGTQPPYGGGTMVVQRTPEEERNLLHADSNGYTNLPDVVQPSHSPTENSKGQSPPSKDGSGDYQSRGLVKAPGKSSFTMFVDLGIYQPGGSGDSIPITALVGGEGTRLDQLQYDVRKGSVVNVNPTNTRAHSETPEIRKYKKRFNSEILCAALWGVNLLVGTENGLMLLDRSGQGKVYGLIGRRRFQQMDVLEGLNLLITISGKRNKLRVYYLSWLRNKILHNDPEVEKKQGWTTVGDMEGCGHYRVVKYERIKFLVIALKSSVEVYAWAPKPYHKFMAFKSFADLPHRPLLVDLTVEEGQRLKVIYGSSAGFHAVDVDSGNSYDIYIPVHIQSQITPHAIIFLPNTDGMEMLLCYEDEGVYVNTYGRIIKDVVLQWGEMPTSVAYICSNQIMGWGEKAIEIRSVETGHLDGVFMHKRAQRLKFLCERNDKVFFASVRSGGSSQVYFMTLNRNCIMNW

For `O=C(N[C@@H](C1CC1)C(F)(F)F)c1cc(-c2cnn3cc(-c4ccc(F)cc4)cnc23)cs1`, the fold change (FC) in assay [1] is 0. Moreover, the inhibition (as a rule, the drop in the measured response relative to a control, in per cent) in assay [2] was determined as 7%.

Turning to `CNC(=O)c1ccccc1Oc1nc(Nc2cc(OC)c(OC)c(OC)c2)ncc1Br`, the fold change (FC) in assay [3] turned out to be 0.01; in assay [4], 1.14; in assay [6] it was 0. For the same compound, the inhibition in [5] came out at 4%.

Take `CC(C)[C@H](NC(=O)c1cc(-c2cnn3cc(-c4ccc(OCCN5CCCCC5)cc4)cnc23)cs1)C(F)(F)F`: the figures for the fold change (FC) in assay [7], in [9] and in assay [10] were 0, 0.48 and 0.47, respectively. Moreover, in assay [8], the inhibition stood at 4%.
